# An excerpt weighted towards active compounds, which were near 6.4% of everything screened.
# CHOP inhibitor = CHOP inhibition in unfolded protein response. 3.8% of 220,000 active. CHO-K1 CHOP-promoter luciferase, tunicamycin-induced, 15-18 h. AID 2732. inhibition, % at 10 µM;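 active means compounds that reduced the stress-induced luciferase reporter signal by more than about 70% of percent inhibition, limit read from the data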;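 further: 0% = tunicamycin plus vehicle and 100% = wells without tunicamycin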
# NR3A LBD binder = NR3A (human) ligand-binding domain modulation. NR3A LBD differential scanning fluorimetry, Tm shift; 0% = protein alone, 100% = glycine-bound protein. Tm shift relative to glycine control, % at 25 µM. 2.5% of 340,000 active;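 active means melting temperature shift of at least 10% of the positive control shift, at one fixed dose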
# MPTP inh = blocks calcium-induced mitochondrial swelling; isolated mouse mitochondria, Ca2+ swelling absorbance, 30 min; inhibition, % at 10 µM; 1.4% of 360,000 active;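 active means inhibition of 50% or more, scaled per plate between neutral and stimulator controls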;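 further: 0% = DMSO wells given calcium and 100% = 1 mM EGTA wells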
# EBV gp42 block = EBV gp42 inhibition | Q1HVG2 | Fluorescence polarization binding assay, mP read-out | inhibition, % (tested at 21.74 µM) | 0.42% of 220,000 active | AID 1085; in the data active means inhibition above about 50%
# Target sequence (Q1HVG2 whole entry, looked up): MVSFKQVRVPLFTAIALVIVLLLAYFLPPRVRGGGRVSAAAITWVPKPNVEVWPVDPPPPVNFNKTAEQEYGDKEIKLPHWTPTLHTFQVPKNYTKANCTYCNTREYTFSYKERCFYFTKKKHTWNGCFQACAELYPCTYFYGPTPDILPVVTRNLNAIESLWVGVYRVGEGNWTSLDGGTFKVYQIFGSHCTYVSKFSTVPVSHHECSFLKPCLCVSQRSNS
# WT yeast gro inh = growth inhibition of WT yeast, mitochondrial fusion screen. mitochondrial fusion phenotypic screen, WT strain. inhibition, % at 10 µM. 2.1% of 190,000 active. AID 1362; in the data active means inhibition above about 58%; tested in S. cerevisiae
# TbMetRS inhib = blocks T. brucei methionyl-tRNA synthetase activity; inhibition, % at 11.9 µM; purified T. brucei MetRS, ATP depletion, Kinase-Glo luminescence; 0.4% of 360,000 active;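 active means inhibition above a per-plate cutoff of the control wells' mean inhibition plus 3 SD, cut at about 5.5% in these data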;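 further: 0% = DMSO wells median and 100% = median of wells with control inhibitor compound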
#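 Assay system: T. brucei methionyl-tRNA synthetase, purified | Medium: HEPES buffer with MgCl2, KCl, DTT, spermine, BSA, pyrophosphatase | Compound: 11.9 µM single point | Incubation: 15 min enzyme-compound preincubation, 2 h reaction, 10 min detection, 25 °C | Measured by: Kinase-Glo luciferase luminescence reporting remaining unconsumed ATP | Measure: % inhibition normalized to control-well medians | Replication: Singlicate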
# CHOP inh conf = confirmation of CHOP induction inhibitors. shares compounds with CHOP inhibitor. 45% of 2,100 active. AID 504437. inhibition, % at 10 µM. CHO-CHOP promoter luciferase reporter, tunicamycin-induced, luminescence;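 active means mean of three repeat readings of reporter signal inhibition above a set limit, cut at about 70% in these data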;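 further: 0% = tunicamycin plus vehicle and 100% = wells lacking tunicamycin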
# Active calls of the source: *; nt = no result shown; ! = repeats disagree.
SMILES,CHOP inhibitor,NR3A LBD binder,MPTP inh,EBV gp42 block,WT yeast gro inh,TbMetRS inhib,CHOP inh conf
COc1ccc(-c2nc(CCNS(=O)(=O)c3ccc4c(c3)OCCO4)cs2)cc1,41,-9,1,4,15,0,nt
Cc1ccc(S(=O)(=O)/N=C(\Sc2ccccc2)c2ccccc2)cc1,107*,0,11,-7,11,0,46
CC1CCN(c2cc(N3CCOCC3)c([N+](=O)[O-])cc2F)CC1,1,3,0,-6,0,0,nt
Cc1ccc(-n2[nH]c(C)c(C=Nc3ccc4[nH]c(=O)[nH]c4c3)c2=O)cc1,103*,-17,-1,24,6,-1,-4
C[n+]1c2n(c3ccccc31)N=C(c1ccccc1)CS2,3,4,-5,1,18,0,nt
Cc1ccc(NC(=O)Cn2nc(C)c([N+](=O)[O-])c2C)cc1Cl,36,-8,-2,-10,30,0,nt
O=C(c1cccnc1)N1N=C2CCCCCC2C1(O)C(F)(F)F (stereo not given),1,-2,-1,-8,-6,-1,nt
Cc1ccc(NC(=O)COC(=O)Cn2ccc(=O)[nH]c2=O)cc1C,nt,0,0,nt,nt,0,nt
Cc1ccnc(NC(=O)c2sc3ccccc3c2Cl)c1,99*,-2,0,-4,5,-1,62
Cc1nc2c(ccc3nc(NC(=O)c4ccc5c(c4)OCCO5)sc32)s1,100*,-1,1,-6,27,-1,43
Cc1ccc(NNC(=S)Nc2ccc(C(C)C)cc2)c(C)c1,106*,2,12,-2,58,-1,16
COc1ccc(S(=O)(=O)CCC(=O)NCCc2ccc(Cl)cc2)cc1,-13,-2,-1,-10,0,-1,nt
Clc1ccc(Cc2noc(CN3CCN(c4ccccc4)CC3)n2)c(Cl)c1,7,2,2,-12,43,-1,nt
COC(=O)c1cc(-c2c(C)nn(-c3ccccc3)c2C)n[nH]1,14,-3,0,-2,-13,0,nt
CCOC(=O)c1c(CN2CCOCC2)n(-c2ccccc2)c2cc(Br)c(O)cc12,99*,-9,5,17,15,-1,95*
CCOC(=O)C1(Cc2ccc(OC)cc2)CCN(C(=O)C2=CCCC2)CC1,102*,0,1,5,35,-1,14
NS(=O)(=O)c1ccc(N2N=C(c3ccccc3)CC2c2ccc(Br)cc2)cc1 (stereo not given),nt,nt,-1,nt,nt,0,nt
CC(=O)Nc1ccc(-c2nnc(SCC(=O)c3ccc4c(c3)Cc3ccccc3-4)n2C)cc1,105*,3,2,-4,nt,0,-86
O=C(O)C1CC(=O)N(c2ccc(OCc3ccc(Br)cc3)cc2)C1 (stereo not given),nt,-1,0,nt,nt,1,nt
COc1cc(/C=N/NS(=O)(=O)c2ccc(Br)cc2)ccc1O,nt,1,2,nt,nt,0,nt
Cn1c(-c2nonc2N)nc2ccccc21,nt,2,0,nt,nt,0,nt
Cc1cccc2cc(C#N)c(NCCNS(=O)(=O)c3ccccc3)nc12,38,0,2,3,3,-1,nt
CC(C)(NO)/C(=N/O)c1ccc(Br)cc1,108*,-1,1,12,-26,0,9
Cc1ccc(NN2C(=O)C=C(c3ccc(Cl)cc3)C2=O)cc1,108*,5,0,2,63,-1,140*
CNc1cc([N+](=O)[O-])ccc1N/C=C/C(=O)c1cccs1,10,1,-1,9,0,-2,nt
SMILES,CHOP inhibitor,NR3A LBD binder,MPTP inh,EBV gp42 block,WT yeast gro inh,TbMetRS inhib,CHOP inh conf
Cc1ccc(-n2ncc(Br)c(Br)c2=O)cc1,105*,1,0,8,46,0,121*
Cc1ccc(S(=O)(=O)/C(C#N)=C/c2c(N3CCOCC3)nc3c(C)cccn3c2=O)cc1,2,1,6,-18,nt,0,nt
CCS(=O)(=O)Nc1cccc(C(=O)O)c1,10,5,nt,-11,nt,nt,nt
C/C(=N\OCc1cccc(C(=O)O)c1)c1ccc(Cl)cc1,96*,-2,11,1,nt,-1,111*
CC(C)C[C@H](NC(=O)OC(C)(C)C)C(=O)N/N=C/C1=Cc2ccccc2OC1C (stereo not given in full),103*,-4,-2,-15,34,-1,91*
O=C1C=CC(O)(c2cc(=O)c3c(O)cc(O)cc3o2)C=C1,108*,-15,1,-9,-3,0,122*
Cc1ccc(C(C)C)c(OCC(=O)N/N=C/C2CCCCC2)c1,101*,-2,-1,5,25,1,70*
CC(C)Cn1c(=O)c2ccccc2c2ccccc2c1=O,103*,-1,3,-1,31,0,-9
Cc1occc1C(=O)Nc1nccs1,-14,4,1,-22,16,0,nt
CCOC(=O)C(=Cc1cn(C)c2ccc(S(=O)(=O)N(C)C)cc12)C(=O)OCC,-58,1,-1,-2,1,0,nt
CC1CCCN(S(=O)(=O)c2ccc(S(=O)(=O)N3CCCN(Cc4ccccc4)C3)cc2)C1 (stereo not given),nt,-2,0,nt,nt,1,nt
O=S(=O)(Nc1cc(S(=O)(=O)N2CCOCC2)ccc1NCC1CCCO1)c1ccc(F)cc1 (stereo not given),nt,-1,-1,nt,nt,0,nt
C/C(=N/NC(=O)COc1ccc(C(C)(C)C)cc1)c1ccc(N2CCOCC2)cc1,nt,-1,-1,nt,nt,0,nt
COCc1nnc(NC(=O)c2c(-c3c(Cl)cccc3Cl)noc2C)s1,nt,-3,0,nt,nt,0,nt
CN(C)S(=O)(=O)c1ccc(C(=O)Nc2nnc(SCc3cccc4ccccc34)s2)cc1,103*,26*,12,-23,-11,-1,11
O=C1C=C(c2ccccc2)C(=O)N1Nc1ccccc1,107*,-1,-5,-9,87*,0,-6
O=C(/C=C/c1ccccc1)Nc1cccc(C(=O)O)c1,97*,1,0,-16,0,0,116*
Cc1cc2ncn(-c3ncnc4sc5c(c34)CCC(C)C5)c2cc1C (stereo not given),97*,0,-1,-16,47,0,14
c1cc2c3c(cccc3c1)NC1(CCCCCC1)N2,107*,-5,2,-7,11,-1,-4
Nc1nnc(SCC(=O)NNC(=O)c2ccccc2F)s1,nt,-10,0,nt,nt,0,nt

# Compound activity deposited in PubChem BioAssay by several laboratories.
